From ChEMBL document CHEMBL2434863, “Synthesis and in vitro/in vivo antibacterial activity of oxazolidinones having thiocarbamate at C-5 on the A-ring and an amide- or urea-substituted [1,2,5]triazepane or [1,2,5]oxadiazepane as the C-ring” (Eur J Med Chem, 2013)

How the values were obtained:
Type in all cases: functional
Streptococcus pneumoniae = assay: Antibacterial activity against Streptococcus pneumoniae SR26207 clinical isolate assessed as growth inhibition by broth microdilution method
Staphylococcus aureus [1] = assay: Antibacterial activity against Staphylococcus aureus SR20549 clinical isolate assessed as growth inhibition by broth microdilution method
Staphylococcus aureus [2] = assay: Antibacterial activity against linezolid-resistant Staphylococcus aureus NRS271 assessed as growth inhibition by broth microdilution method
Staphylococcus aureus [3] = assay: Antibacterial activity against Staphylococcus aureus Smith assessed as growth inhibition by broth microdilution method
Moraxella catarrhalis = assay: Antibacterial activity against Moraxella catarrhalis SR26840 clinical isolate assessed as growth inhibition by broth microdilution method
Enterococcus faecalis = assay: Antibacterial activity against Enterococcus faecalis SR1004 clinical isolate assessed as growth inhibition by broth microdilution method
Haemophilus influenzae = assay: Antibacterial activity against Haemophilus influenzae SR27914 clinical isolate assessed as growth inhibition by broth microdilution method
Enterococcus faecium = assay: Antibacterial activity against Enterococcus faecium SR7940 clinical isolate assessed as growth inhibition by broth microdilution method
Staphylococcus aureus [4] = assay: Antibacterial activity against methicillin-resistant Staphylococcus aureus SR3637 infected in JCL/ICR mouse systemic infection model assessed as mortality administered as iv measured over 7 days; conditions: 168 h
In short: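 Lethal systemic infection model in mice; test agents were given intravenously.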

Staphylococcus aureus [5] = assay: Antibacterial activity against methicillin-resistant Staphylococcus aureus SR3637 assessed as growth inhibition by broth microdilution method

Structure (SMILES)	MIC (Streptococcus pneumoniae) [µg/mL]	MIC (Staphylococcus aureus [1]) [µg/mL]	MIC (Staphylococcus aureus [2]) [µg/mL]	MIC (Staphylococcus aureus [3]) [µg/mL]	MIC (Moraxella catarrhalis) [µg/mL]	MIC (Enterococcus faecalis) [µg/mL]	MIC (Haemophilus influenzae) [µg/mL]	MIC (Enterococcus faecium) [µg/mL]	ED50 (Staphylococcus aureus [4]) [mg/kg]	MIC (Staphylococcus aureus [5]) [µg/mL]
O=C1O[C@@H](Cn2ccnn2)CN1c1cc(F)c(N2CCn3c(=O)c4cccnc4n3CC2)c(F)c1	0.5	0.5	8	2	8	1	32	1		
O=C(NO)N1CCN(c2c(F)cc(N3C[C@H](Cn4ccnn4)OC3=O)cc2F)CCN1	0.5	2	64	4	8	8	16	8		
O=C(NO)N1CCN(c2c(F)cc(N3C[C@H](Cn4ccnn4)OC3=O)cc2F)CCO1	0.5	2	64	2	8	4	16	4		
COC(=S)NC[C@H]1CN(c2ccc(N3CCNN(C(C)=O)CC3)c(F)c2)C(=O)O1	0.063	0.5	8	1	4	0.5	16	0.5	2.85	0.5
COC(=S)NC[C@H]1CN(c2cc(F)c(N3CCNN(C(C)=O)CC3)c(F)c2)C(=O)O1	0.125	0.5	4	1	2	1	32	0.5		
CONC(=O)N1CCN(c2c(F)cc(N3C[C@H](CNC(=S)OC)OC3=O)cc2F)CCN1	0.25	0.5	4	0.5	2	0.5	16	0.25	3.05	0.5
NC(=O)N1CCN(c2c(F)cc(N3C[C@H](Cn4ccnn4)OC3=O)cc2F)CCN1	0.5	1	32	1	4	2	16	4		
O=C1O[C@@H](Cn2ccnn2)CN1c1ccc(N2CCn3c(=O)c4cccnc4n3CC2)c(F)c1	1	2	64	4	32	4	32	4		
COC(=S)NC[C@H]1CN(c2ccc(N3CCn4c(=O)c5cccnc5n4CC3)c(F)c2)C(=O)O1	0.125	0.25	2	0.25	2	0.5	16	0.25	3.17	0.25
CC(=O)NC[C@H]1CN(c2ccc(N3CCn4c(=O)c5cccnc5n4CC3)c(F)c2)C(=O)O1	0.5	2	16	1	16	2	32	2		
COC(=S)NC[C@H]1CN(c2cc(F)c(N3CCn4c(=O)c5cccnc5n4CC3)c(F)c2)C(=O)O1	0.125	0.25	2	0.25	1	0.5	> 64	0.25	9.83	0.25
O=C(C(F)F)N1CCN(c2c(F)cc(N3C[C@H](CNc4ccon4)OC3=O)cc2F)CCN1	0.125	0.5	8	1	4	0.5	16	0.5		
CNC(=O)N1CCN(c2c(F)cc(N3C[C@H](CNC(=S)OC)OC3=O)cc2F)CCO1	0.125	0.5	4	0.5	2	1	32	0.5		
CNC(=O)N1CCN(c2c(F)cc(N3C[C@H](CNC(=S)OC)OC3=O)cc2F)CCN1	≤ 0.063	0.25	2	0.25	1	0.25	8	0.25	3.17	0.25
CONC(=O)N1CCN(c2ccc(N3C[C@H](CNC(=S)OC)OC3=O)cc2F)CCN1	0.25	1	16	1	4	0.5	16	0.5		
COC(=S)NC[C@H]1CN(c2ccc(N3CCNN(C(=O)NO)CC3)c(F)c2)C(=O)O1	≤ 0.063	0.5	16	1	4	1	4	1		

Structure (SMILES)	MIC (Streptococcus pneumoniae) [µg/mL]	MIC (Staphylococcus aureus [1]) [µg/mL]	MIC (Staphylococcus aureus [2]) [µg/mL]	MIC (Staphylococcus aureus [3]) [µg/mL]	MIC (Moraxella catarrhalis) [µg/mL]	MIC (Enterococcus faecalis) [µg/mL]	MIC (Haemophilus influenzae) [µg/mL]	MIC (Enterococcus faecium) [µg/mL]	ED50 (Staphylococcus aureus [4]) [mg/kg]	MIC (Staphylococcus aureus [5]) [µg/mL]
O=C(CO)N1CCN(c2ccc(-c3ccc(N4C[C@H](Cn5ccnn5)OC4=O)cc3F)cn2)CCO1	0.25	1	8	2	8	2	32	1		
NC(=O)N1CCN(c2c(F)cc(N3C[C@H](Cn4ccnn4)OC3=O)cc2F)CCO1	1	1	32	2	8	4	16	4		
CC(=O)NC[C@H]1CN(c2cc(F)c(N3CCON(C(C)=O)CC3)c(F)c2)C(=O)O1	1	2	32	4	4	2	32	4		
O=C(C(F)F)N1CCN(c2c(F)cc(N3C[C@H](Cn4ccnn4)OC3=O)cc2F)CCN1	0.125	0.5	16	1	8	1	16	1		
CC(=O)NC[C@H]1CN(c2cc(F)c(N3CCn4c(=O)c5cc(Cl)cnc5n4CC3)c(F)c2)C(=O)O1	0.25	1	8	1	4	2	64	1		
Nc1cnc2c(c1)c(=O)n1n2CCN(c2c(F)cc(N3C[C@H](Cn4ccnn4)OC3=O)cc2F)CC1	0.25	1	16	1	16	2	32	2		
CC(=O)N1CCN(c2c(F)cc(N3C[C@H](Cn4ccnn4)OC3=O)cc2F)CCN1	1	1	16	2	16	2	32	2		
CC(=O)NC[C@H]1CN(c2cc(F)c(N3CCn4c(=O)c5cccnc5n4CC3)c(F)c2)C(=O)O1	0.25	1	8	0.5	4	1	16	1		
CNC(=O)N1CCN(c2c(F)cc(N3C[C@H](Cn4ccnn4)OC3=O)cc2F)CCO1	1	2	32	8	16	4	32	2		
CC(=O)NC[C@H]1CN(c2cc(F)c(N3CCn4c(=O)c5cc(N)cnc5n4CC3)c(F)c2)C(=O)O1	0.25	1	8	0.5	8	2	32	2		
CONC(=O)N1CCN(c2c(F)cc(N3C[C@H](CNC(=S)OC)OC3=O)cc2F)CCO1	0.125	0.5	8	1	2	1	16	0.5		
CC(=O)N1CCN(c2c(F)cc(N3C[C@H](CNC(C)=S)OC3=O)cc2F)CCO1	0.125	0.25	4	1	2	0.5	8	0.5		
CC(=O)NC[C@H]1CN(c2cc(F)c(N3CCn4c(=O)c5cc(Br)cnc5n4CC3)c(F)c2)C(=O)O1	0.25	1	8	1	4	2	64	1		
NC(=O)N1CCN(c2c(F)cc(N3C[C@H](CNc4ccon4)OC3=O)cc2F)CCN1	0.125	0.5	16	1	8	1	16	1		
CC(=O)NC[C@H]1CN(c2ccc(-c3ccc(N4CCON(C(=O)CO)CC4)nc3)c(F)c2)C(=O)O1	0.125	1	8	2	16	1	16	1		
